For 18 molecules, cytotoxicity, MIC and inhibition results are on record in ChEMBL document CHEMBL2434961, “Development of 3-phenyl-4,5,6,7-tetrahydro-1H-pyrazolo[4,3-c]pyridine derivatives as novel Mycobacterium tuberculosis pantothenate synthetase inhibitors” (Eur J Med Chem, 2013).

In general, MIC refers to the smallest concentration in the dilution series that meets the test's criterion for growth inhibition. As usually defined, the inhibition is the relative decrease from the control value, in per cent.

In brackets after ≈: the same amount, converted by molar mass. A value given as a limit tells only on which side of the number the result lay.

System in the first series: not listed separately
Nature of the series: Cytotoxicity against mouse RAW264.7 cells assessed as inhibition of cell viability at 50 uM after 72 hrs by MTT assay relative to control. Conditions: read-out: INH. The class given is cell-based. Put shortly: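 RAW 264.7 mouse macrophage cells exposed to compound at 50 µM for 72 h. Viability assessed by cellular conversion of MTT to formazan.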
For `O=C(NCc1ccccc1)N1CCc2c(c(-c3ccccc3)nn2C(=O)c2ccccc2)C1`, the cytotoxicity at 72 h, 50 µM came to 0.7%.
Turning to `CC(=O)c1ccc(NC(=O)N2CCc3c(c(-c4ccccc4)nn3C(=O)C3CCCCC3)C2)cc1`, the cytotoxicity at 72 h, 50 µM amounted to 22.5%.
For `CC(C)NC(=O)N1CCc2c(c(-c3ccccc3)nn2C(=O)c2ccccc2)C1`, the cytotoxicity at 72 h, 50 µM was 10.6%.
With `O=C(C1CCCCC1)n1nc(-c2ccccc2)c2c1CCN(C(=S)Nc1ccc([N+](=O)[O-])cc1)C2`, the cytotoxicity at 72 h, 50 µM is 0%.
On the same count and under the same terms, the value for `Cc1ccc(S(=O)(=O)N2CCc3c(c(-c4ccccc4)nn3C(=O)c3ccccc3)C2)cc1` was 0%; that for `O=C(C1CCCCC1)n1nc(-c2ccccc2)c2c1CCN(S(=O)(=O)c1ccc([N+](=O)[O-])cc1)C2` was 8.3%.
Still for that read-out and setting: the value for `COc1ccc(NC(=S)N2CCc3c(c(-c4ccccc4)nn3C(=O)c3ccccc3)C2)cc1` was 0%; that for `COc1ccc(NC(=O)N2CCc3c(c(-c4ccccc4)nn3C(=O)C3CCCCC3)C2)cc1` was 52.5%; that for `O=C(C1CCCCC1)n1nc(-c2ccccc2)c2c1CCN(C(=S)NCc1ccccc1)C2` was 20.6%.
For the molecule `O=C(C1CCCCC1)n1nc(-c2ccccc2)c2c1CCN(S(=O)(=O)c1ccc(F)cc1)C2`, the cytotoxicity at 72 h, 50 µM turned out to be 1.4%.
Turning to `O=C(c1ccccc1)n1nc(-c2ccccc2)c2c1CCN(S(=O)(=O)c1ccc([N+](=O)[O-])cc1)C2`, the cytotoxicity at 72 h, 50 µM was found to be 18.6%.
Same read-out and setting: with `O=C(Nc1cccc2ccccc12)N1CCc2c(c(-c3ccccc3)nn2C(=O)C2CCCCC2)C1` the figure was 4.1%.
For the molecule `CC(=O)c1ccc(NC(=O)N2CCc3c(c(-c4ccccc4)nn3C(=O)c3ccccc3)C2)cc1`, the cytotoxicity at 72 h, 50 µM worked out at 12.8%.
`Cc1ccc(NC(=S)N2CCc3c(c(-c4ccccc4)nn3C(=O)c3ccccc3)C2)cc1`: the cytotoxicity at 72 h, 50 µM came to 0%.
Take `O=C(c1ccccc1)n1nc(-c2ccccc2)c2c1CCN(C(=S)Nc1ccc(Cl)cc1)C2`: the cytotoxicity at 72 h, 50 µM is 0%.
Same read-out and setting: the value for `O=C(c1ccccc1)n1nc(-c2ccccc2)c2c1CCN(C(=S)NCc1ccccc1)C2` was 0%.

The next series deals with Mycobacterium tuberculosis. The series can be described thus: Antibacterial activity against Mycobacterium tuberculosis H37Rv ATCC 27294 assessed as growth inhibition after 28 days by agar dilution method. The class given is functional. Conditions: H37Rv ATCC 27294, 672 h. Put shortly:
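Two-fold serial dilutions incorporated into Middlebrook 7H11 agar with OADC, final 50 to 0.78 µg/mL. Inoculum of 1 mg/mL (wet weight) in 0.05% Tween 80 saline, diluted 10⁻² to ~10⁷ cfu/mL. 5 µL spotted per tube, incubated at 37 °C for 28 days. MIC is the lowest concentration giving complete growth inhibition.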
On to `NNC(=O)c1ccncc1` [ISONIAZID], for which the MIC stood at 0.72 µM (≈ 0.0987 µg/mL).
As to `O=C(NCc1ccccc1)N1CCc2c(c(-c3ccccc3)nn2C(=O)c2ccccc2)C1`, the minimal inhibitory concentration (MIC) was 114 µM (≈ 49.8 µg/mL).
Same read-out and setting: the value for `CC(=O)c1ccc(NC(=O)N2CCc3c(c(-c4ccccc4)nn3C(=O)C3CCCCC3)C2)cc1` was 108 µM (≈ 50.9 µg/mL).
Consider `CC[C@@H](CO)NCCN[C@@H](CC)CO` [ETHAMBUTOL], for which the MIC is 15.3 µM (≈ 3.12 µg/mL).
Turning to `CC(C)NC(=O)N1CCc2c(c(-c3ccccc3)nn2C(=O)c2ccccc2)C1`, the MIC is 129 µM (≈ 50 µg/mL).
With `O=C(C1CCCCC1)n1nc(-c2ccccc2)c2c1CCN(C(=S)Nc1ccc([N+](=O)[O-])cc1)C2`, the minimal inhibitory concentration (MIC) came out at 53.5 µM (≈ 26.2 µg/mL).
In the case of `Cc1ccc(S(=O)(=O)N2CCc3c(c(-c4ccccc4)nn3C(=O)c3ccccc3)C2)cc1`, the minimum inhibitory concentration (MIC) came out at 109 µM (≈ 50 µg/mL).
Turning to `O=C(C1CCCCC1)n1nc(-c2ccccc2)c2c1CCN(S(=O)(=O)c1ccc([N+](=O)[O-])cc1)C2`, the MIC came to 50.5 µM (≈ 25 µg/mL).
Same read-out and setting: the value for `COc1ccc(NC(=S)N2CCc3c(c(-c4ccccc4)nn3C(=O)c3ccccc3)C2)cc1` was 107 µM (≈ 50 µg/mL); that for `COc1ccc(NC(=O)N2CCc3c(c(-c4ccccc4)nn3C(=O)C3CCCCC3)C2)cc1` was 109 µM (≈ 50 µg/mL); that for `O=C(C1CCCCC1)n1nc(-c2ccccc2)c2c1CCN(C(=S)NCc1ccccc1)C2` was 108 µM (≈ 49.5 µg/mL).
For `O=C(C1CCCCC1)n1nc(-c2ccccc2)c2c1CCN(S(=O)(=O)c1ccc(F)cc1)C2`, the MIC was 53.5 µM (≈ 25 µg/mL).
Still for that read-out and setting: with `O=C(c1ccccc1)n1nc(-c2ccccc2)c2c1CCN(S(=O)(=O)c1ccc([N+](=O)[O-])cc1)C2` the figure was 25.6 µM (≈ 12.5 µg/mL).
`O=C(Nc1cccc2ccccc12)N1CCc2c(c(-c3ccccc3)nn2C(=O)C2CCCCC2)C1`: the MIC is 52.2 µM (≈ 25 µg/mL).
For the molecule `CC(=O)c1ccc(NC(=O)N2CCc3c(c(-c4ccccc4)nn3C(=O)c3ccccc3)C2)cc1`, the minimum inhibitory concentration (MIC) is more than 108 µM.
Still for that read-out and setting: with `Cc1ccc(NC(=S)N2CCc3c(c(-c4ccccc4)nn3C(=O)c3ccccc3)C2)cc1` the figure was more than 110 µM; with `O=C(c1ccccc1)n1nc(-c2ccccc2)c2c1CCN(C(=S)Nc1ccc(Cl)cc1)C2`, 106 µM (≈ 50 µg/mL); with `O=C(c1ccccc1)n1nc(-c2ccccc2)c2c1CCN(C(=S)NCc1ccccc1)C2`, 110 µM (≈ 50 µg/mL).

The next series addresses T1, Pantothenate synthetase (Mycobacterium tuberculosis) (UniProt P9WIL5).
T1 sequence (whole entry): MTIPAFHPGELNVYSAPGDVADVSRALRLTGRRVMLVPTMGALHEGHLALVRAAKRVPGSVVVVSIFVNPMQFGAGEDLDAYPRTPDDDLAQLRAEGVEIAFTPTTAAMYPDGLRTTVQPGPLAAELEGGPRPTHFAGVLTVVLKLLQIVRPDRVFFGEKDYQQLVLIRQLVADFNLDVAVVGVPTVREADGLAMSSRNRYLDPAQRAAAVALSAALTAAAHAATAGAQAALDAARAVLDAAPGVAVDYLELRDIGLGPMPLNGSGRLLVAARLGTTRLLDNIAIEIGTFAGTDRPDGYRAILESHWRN
The series can be described thus: Inhibition of Mycobacterium tuberculosis pantothenate synthetase cloned in Escherichia coli BL21 (DE3) using ATP, beta-alanine, pantoic acid as substrate assessed as NAD+ production at 100 uM measured every 12 secs for 120 secs by spectrophotometric analysis relative to control.
Conditions: not given
Put shortly: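 Coupled assay linking AMP from β-alanine plus pantoate condensation to NADH oxidation via myokinase, pyruvate kinase and lactate dehydrogenase. Mix held NADH, pantoic acid, β-alanine, ATP, phosphoenolpyruvate and MgCl₂ in buffer; compound (100 µM) added; reaction started with PS. A340 read every 12 s for 120 s. % inhibition = 100 × (1 − (compound rate − background)/(full rate − background)).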
`NNC(=O)c1ccncc1` [ISONIAZID]: the inhibition amounted to 0%.
On to `O=C(NCc1ccccc1)N1CCc2c(c(-c3ccccc3)nn2C(=O)c2ccccc2)C1`, for which the inhibition came to 46.2%.
On the same count and under the same terms, with `CC(=O)c1ccc(NC(=O)N2CCc3c(c(-c4ccccc4)nn3C(=O)C3CCCCC3)C2)cc1` the figure was 51.4%; with `CC[C@@H](CO)NCCN[C@@H](CC)CO` [ETHAMBUTOL], 0%.
On to `CC(C)NC(=O)N1CCc2c(c(-c3ccccc3)nn2C(=O)c2ccccc2)C1`, for which the inhibition turned out to be 40.9%.
Still for that read-out and setting: with `O=C(C1CCCCC1)n1nc(-c2ccccc2)c2c1CCN(C(=S)Nc1ccc([N+](=O)[O-])cc1)C2` the figure was 47.3%.
As to `Cc1ccc(S(=O)(=O)N2CCc3c(c(-c4ccccc4)nn3C(=O)c3ccccc3)C2)cc1`, the inhibition is 9%.
As to `O=C(C1CCCCC1)n1nc(-c2ccccc2)c2c1CCN(S(=O)(=O)c1ccc([N+](=O)[O-])cc1)C2`, the inhibition came to 50.2%.
Turning to `COc1ccc(NC(=S)N2CCc3c(c(-c4ccccc4)nn3C(=O)c3ccccc3)C2)cc1`, the inhibition turned out to be 10.2%.
For the molecule `COc1ccc(NC(=O)N2CCc3c(c(-c4ccccc4)nn3C(=O)C3CCCCC3)C2)cc1`, the inhibition stood at 38.7%.
For `O=C(C1CCCCC1)n1nc(-c2ccccc2)c2c1CCN(C(=S)NCc1ccccc1)C2`, the inhibition is 51.4%.
For `O=C(C1CCCCC1)n1nc(-c2ccccc2)c2c1CCN(S(=O)(=O)c1ccc(F)cc1)C2`, the inhibition was 46.8%.
On the same count and under the same terms, with `O=C(c1ccccc1)n1nc(-c2ccccc2)c2c1CCN(S(=O)(=O)c1ccc([N+](=O)[O-])cc1)C2` the figure was 39.7%; with `O=C(Nc1cccc2ccccc12)N1CCc2c(c(-c3ccccc3)nn2C(=O)C2CCCCC2)C1`, 50.9%; with `CC(=O)c1ccc(NC(=O)N2CCc3c(c(-c4ccccc4)nn3C(=O)c3ccccc3)C2)cc1`, 43.7%.
Same read-out and setting: with `Cc1ccc(NC(=S)N2CCc3c(c(-c4ccccc4)nn3C(=O)c3ccccc3)C2)cc1` the figure was 23.9%; with `O=C(c1ccccc1)n1nc(-c2ccccc2)c2c1CCN(C(=S)Nc1ccc(Cl)cc1)C2`, 37.7%; with `O=C(c1ccccc1)n1nc(-c2ccccc2)c2c1CCN(C(=S)NCc1ccccc1)C2`, 52.1%.
